The text below walks through data of ChEMBL document CHEMBL1121743, “Synthesis and antibacterial activity of 1-(arylamino)-1H-pyrroles and 4-(1H-pyrrol-1-ylimino)-2,5-cyclohexadienes” (1981).

Holding throughout (type): functional
Assay [1] relates to Mus musculus. Description: Antitubercular activity (12.5 mg/kg) in the 31-day murine mice model. The procedure, abridged: (§1)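 Female Swiss mice (14–16 g), 10 per treated group and 20 infected controls, were infected i.v. with 0.1 mL of a 2 mg/mL M. tuberculosis H37Rv suspension. Oral dosing was in 0.5 mL 1.0% gum tragacanth, starting day 3 post-infection, twice daily, 5 days/week for 4 weeks. Percent survival was recorded at day 31; active meant survival consistently >80%.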

Assay [2] deals with Mus musculus. Nature of the assay: Antitubercular activity (3.1 mg/kg) in the 31-day murine mice model. The procedure, abridged:
as §1

Assay [3] has as its system Mus musculus. Description: Antitubercular activity (6.25 mg/kg) in the 31-day murine mice model. The method, boiled down:
as §1

The subject of assay [4] is Proteus mirabilis. Description: Minimum inhibitory dilution of medicated rat urine tested in vitro for antibacterial activity against Proteus mirabilis; Equal to 1:32.
Assay [5] deals with Proteus mirabilis. Nature of the assay: In vitro minimum inhibitory concentration against Proteus mirabilis. The method, boiled down: (§2)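 Compounds were dissolved in water, or in water with the minimum DMSO needed to keep them in solution, and tested by an established dilution method. A ">" prefix means the DMSO solvent blank was inhibitory at that level.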
The subject of assay [6] is Staphylococcus aureus. Description: In vitro minimum inhibitory concentration against Staphylococcus aureus. The method, boiled down: as §2
The test system of assay [7] is Staphylococcus aureus. Description: Minimum inhibitory dilution of medicated rat urine tested in vitro for antibacterial activity against Staphylococcus aureus; Equal to 1:8.
Assay [8] concerns Proteus mirabilis. Nature of the assay: Minimum inhibitory dilution of medicated rat urine tested in vitro for antibacterial activity against Proteus mirabilis; Equal to 1:192.
Assay [9] deals with Staphylococcus aureus. Nature of the assay: Minimum inhibitory dilution of medicated rat urine tested in vitro for antibacterial activity against Staphylococcus aureus; Equal to 1:128.
Assay [10] concerns Mus musculus. Nature of the assay: Antitubercular activity (100 mg/kg) in the 31-day murine model. The procedure, abridged:
as §1

Assay [11] relates to Mus musculus. Nature of the assay: Antitubercular activity (12.5 mg/kg) in the 31-day murine model. The method, boiled down:
as §1

The subject of assay [12] is Mus musculus. Nature of the assay: Antitubercular activity (25 mg/kg) in the 31-day murine model. The method, boiled down:
as §1

The test system of assay [13] is Mus musculus. Nature of the assay: Antitubercular activity (50 mg/kg) in the 31-day murine model. The method, boiled down:
as §1

Assay [14] relates to Proteus mirabilis. Nature of the assay: Minimum inhibitory dilution of medicated rat urine tested in vitro for antibacterial activity against Proteus mirabilis; Equals to 1:16.
Assay [15] concerns Staphylococcus aureus. Description: Minimum inhibitory dilution of medicated rat urine tested in vitro for antibacterial activity against Staphylococcus aureus; Equal to 1:64.
Setting [16] is: Proteus mirabilis, read-out: MIC.
Where [17] appears, read: Staphylococcus aureus, read-out: MIC.

In brackets after ≈: the same amount, converted by molar mass.

Usually MIC stands for the lowest concentration that inhibits growth of the organism. Turning to `C1=CC(=Nn2cccc2)C=CC1=Nn1cccc1` [AZAROLE], the Survival with Mus musculus [1] is reported as 80%; in the assay with Mus musculus [2], 70%; in the assay on Mus musculus [3], 100%. In addition, the MID is 0.03125 with Proteus mirabilis [4] and 0.125 in the assay with Staphylococcus aureus [7]. Also, the MIC with Proteus mirabilis [5] was greater than 125 µg/mL; against Staphylococcus aureus [6], greater than 62.5 µg/mL.

In the case of `c1ccc(Nn2cccc2)cc1`, the MID came to 0.005208 in the assay with Proteus mirabilis [8] and 0.00781 in the assay on Staphylococcus aureus [9]. The MIC in the assay with Proteus mirabilis [5] (setting [16]) was greater than 125 µg/mL; in the assay with Staphylococcus aureus [6] (setting [17]), 250 µg/mL (≈ 1580 µM).

Regarding `CC[C@@H](CO)NCCN[C@@H](CC)CO` [ETHAMBUTOL], the Survival in the assay with Mus musculus [10] amounted to 100%; in the assay on Mus musculus [11], 0%; with Mus musculus [12], 30%; in the assay on Mus musculus [13], 90%.

`Oc1ccc(Nn2cccc2)cc1`: the Survival in the assay with Mus musculus [1] amounted to 100%; with Mus musculus [2], 0%; with Mus musculus [3], 100%. Moreover, the MID with Proteus mirabilis [14] was 0.0625; in the assay with Staphylococcus aureus [15], 0.01562. In addition, the MIC with Proteus mirabilis [5] (setting [16]) was 31.3 µg/mL (≈ 180 µM); in the assay on Staphylococcus aureus [6] (setting [17]), no more than 7.8 µg/mL.
